Screening results deposited in PubChem BioAssay by several laboratories.
Sampled rows, rich in hits. Any-hit rate of the full collection: about 3.1%.
HKDC1 inh: blocks human hexokinase HKDC1 activity; inhibition, % at 20 µM; AID 493160; Q2TB90; hit rate 0.16% among 340,000; recombinant HKDC1, G6PDH/diaphorase resazurin coupled fluorescence;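 active = inhibition above about 35% when tested at 20 µM, limit read from the data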;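 note: plate controls were DMSO wells with enzyme for no effect and DMSO wells lacking enzyme for full effect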
Target sequence (Q2TB90 whole entry, looked up): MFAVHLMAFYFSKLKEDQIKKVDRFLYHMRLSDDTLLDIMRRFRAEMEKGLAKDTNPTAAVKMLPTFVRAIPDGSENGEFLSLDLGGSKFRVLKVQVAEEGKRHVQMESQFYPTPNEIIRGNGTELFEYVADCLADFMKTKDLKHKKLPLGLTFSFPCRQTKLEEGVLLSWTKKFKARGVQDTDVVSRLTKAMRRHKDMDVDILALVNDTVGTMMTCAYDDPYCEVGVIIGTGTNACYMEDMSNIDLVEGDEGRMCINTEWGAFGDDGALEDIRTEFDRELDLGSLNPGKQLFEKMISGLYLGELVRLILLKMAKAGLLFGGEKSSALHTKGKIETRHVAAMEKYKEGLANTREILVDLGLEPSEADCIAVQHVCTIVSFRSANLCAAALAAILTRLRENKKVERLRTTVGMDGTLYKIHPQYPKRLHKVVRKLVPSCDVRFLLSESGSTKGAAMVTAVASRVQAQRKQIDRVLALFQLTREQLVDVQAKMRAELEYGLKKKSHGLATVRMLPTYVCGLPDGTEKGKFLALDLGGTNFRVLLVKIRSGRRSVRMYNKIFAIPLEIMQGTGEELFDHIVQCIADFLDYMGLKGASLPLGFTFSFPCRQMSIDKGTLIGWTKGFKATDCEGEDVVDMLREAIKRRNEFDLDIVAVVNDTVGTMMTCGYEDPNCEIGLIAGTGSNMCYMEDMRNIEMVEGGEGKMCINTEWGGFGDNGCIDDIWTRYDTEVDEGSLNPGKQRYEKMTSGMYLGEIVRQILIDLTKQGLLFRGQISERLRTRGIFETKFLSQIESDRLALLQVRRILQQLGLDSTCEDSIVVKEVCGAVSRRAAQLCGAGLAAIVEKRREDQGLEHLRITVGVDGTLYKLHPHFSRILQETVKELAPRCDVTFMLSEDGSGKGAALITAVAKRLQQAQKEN
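Assay system: in-house recombinant HK5 (HKDC1) enzyme. Input: HKDC1 at 5 µg/mL. Medium: Tris pH 8.0 buffer with MgCl2, Tween-20, BSA, BME. Dosing: single 20 µM dose. Schedule: 90 min reaction incubation at room temperature, dark. Signal: resazurin-to-resorufin fluorescence via G6PDH and diaphorase coupling, 525/613 nm. Controls: DMSO-enzyme wells negative, buffer-substituted wells positive.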
HSF-1 act: increases HSF-1 driven luciferase reporter signal | NIH3T3-HGL HSF-1 luciferase reporter, MG132, 8 h; 100% = twice DMSO control signal | activation, % at 9 µM | hit rate 1.7% among 300,000;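 active = mean replicate activation of at least 50% with a set share of replicates each reaching 50%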;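 note: 0% = median of the neutral control wells and 100% = twice that signal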
HSP90 inh: HSP90 refolding inhibition in rabbit reticulocyte lysate | luciferase refolding luminescence, 3 h | inhibition, % at 5.6 µM | hit rate 0.91% among 290,000;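 active = inhibition above the screen-wide mean plus 3 SD, computed separately per campaign, cut at about 16% in these data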;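 note: 0% = DMSO wells and 100% = 60 µM geldanamycin wells; inhibitors lower the luminescence because luciferase stays unfolded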
Hsp70 act: Hsp70 transcriptional activation, primary screen; HeLa Hsp70 promoter luciferase reporter, luminescence; scaled: vehicle 0, proteasome-inhibitor control 100%; activation, % at 10 µM; hit rate 0.04% among 200,000; AID 1203;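 active = activation above the mean across all tested compounds plus 3 SD, cutoff set per campaign, cut at about 5.5% in these data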;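 note: 100% = MG132 at 30 µM as the positive control and 0% = DMSO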
HSF1 inh: HSF1 inhibition | hit rate 0.77% among 300,000 | activity change, negative = inhibition, % at 7.5 µM (by protocol) | NIH3T3-HGL HSE-luciferase, MG132-induced, luminescence 8 h; active compounds read low;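 active = more than half of replicate wells show activity change below -50%, luminescence cut by over half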;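 note: luciferase reports HSF-1 transcriptional activity via heat shock element; 0% = median of DMSO wells and -100% = zero luminescence signal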
Tb hexokinase: blocks Trypanosoma brucei hexokinase 1 activity; recombinant TbHK1, G6PDH-coupled NADH A340; inhibition, % at 10 µM; hit rate 0.11% among 220,000; AID 1430;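 active = inhibition of 50% or more in the single-dose primary screen; inactive = inhibition below 50%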
An asterisk follows results filed as active; / = no result given.

SMILES	HKDC1 inh	HSF-1 act	HSP90 inh	Hsp70 act	HSF1 inh	Tb hexokinase
O=C1/C(=C/c2ccco2)SC(=S)N1CCC(=O)N1CCCCC1CCO (centres undefined)	14.8	54.8*	-3.2	/	33.3	/
NS(=O)(=O)c1ccc(NS(=O)(=O)c2ccc(NC(=S)Nc3ccccc3)cc2)cc1	-5.2	53.8*	0.8	-0.2	30.1	-0.7
CCCCCc1nnc(NC(=O)c2cccc(S(=O)(=O)N3CCOCC3)c2)s1	-2.4	/	/	/	/	/
N/C(=N\OC(=O)COc1ccc2ccccc2c1Br)c1ccccn1	-5.4	83.0*	-1.3	0.5	47.6	-7.8
S=C(NCc1ccco1)N1CCN(C(c2ccccc2)c2ccccc2)CC1	-5.0	57.6*	0.6	-0.3	35.7	4.9
CCN(C(=O)COC(=O)c1ccccc1Nc1ccccc1)c1c(N)n(Cc2ccccc2)c(=O)[nH]c1=O	1.5	/	/	/	/	/
Cc1ccccc1CNC(=O)CCn1nc(C)c2c(C)n(-c3ccccc3)nc2c1=O	2.6	-4.0	0.9	/	-2.0	/
CCOc1ccccc1NC(=O)Cn1c(-c2ccc(Cl)cc2)noc1=O	4.1	-73.8	2.2	/	-65.1*	-8.5
O=C(NC1C2CC3CC(C2)CC1C3)C1CCCCC1 (centres undefined)	0.4	2.2	2.4	/	-5.0	/
Cc1ccc(NC(=S)N(Cc2ccc(Cl)cc2)Cc2ccc(C(=O)O)cc2)cc1Cl	-2.8	73.9*	-1.5	-0.2	52.3	-1.6
O=[N+]([O-])c1cc(Cl)ccc1-c1nc(-c2ccccc2)no1	-3.9	95.0*	4.6	0.7	39.1	36.7
CCC(C(=O)OCC(=O)N1C(C)CCCC1C)c1ccccc1 (centres undefined)	-5.2	16.5	0.2	/	1.6	/
CC(=O)c1sc(NC(=O)c2ccc(F)c(F)c2)nc1C	17.2	12.1	-0.2	0.1	16.6	-22.2
CN(C)c1ccc2c(c1)C(=NO)c1ccccc1-2	5.5	/	/	/	/	/
COc1c(CC=C(C)C)cc(C2CC(=O)c3c(O)cc(O)cc3O2)cc1CC=C(C)C (centres undefined)	5.9	-90.7	/	/	-90.8*	-18.4
CC(C)Nc1nnc(Sc2ccc(Cl)cc2[N+](=O)[O-])s1	15.7	-59.6	-3.8	-0.1	-50.4*	-1.4
COc1cccc2c1C(=O)c1c(O)c3c(c(O)c1C2=O)C[C@@](O)(C(C)=O)C[C@@H]3O[C@H]1C[C@H](N)[C@H](O)[C@H](C)O1	16.4	/	4.3	12.2*	/	-9.6
Cc1cc([N+](=O)[O-])ccc1NC(=O)c1cccc(NC(=O)C(C)C)c1	2.6	57.9*	-1.8	-0.1	20.9	-11.3
CCOC(=O)C1=CN(CC)S(=O)(=O)NC1c1cccc(OC)c1 (centres undefined)	2.0	/	/	/	/	/
COc1cc2c(cc1OC)[C@@H](NC(=O)COc1ccccc1)[C@H](OCc1ccccc1)C2	-3.0	/	/	/	/	/
CC(=O)c1ccc(NC(=O)NC2CC(=O)N(c3ccc4c(c3)OCCO4)C2)cc1 (centres undefined)	-5.2	-1.1	/	/	-5.8	/
CC(=Nc1ccccc1)c1sc2ccccc2c1O	-2.0	35.1	-3.1	0.2	20.4	-7.6
CCc1cc(=O)oc2c(CNCc3ccc(OC)cc3OC)c(O)c(Cl)cc12	0.8	-3.2	-2.8	/	4.0	/
O=C(Cc1ccc([N+](=O)[O-])cc1)OCc1c(F)cccc1Cl	3.3	56.1*	-0.2	/	38.7	/
COc1cc(CCC(=O)OCC(=O)Nc2c(F)cccc2F)cc(OC)c1OC	1.6	-6.6	-2.4	/	-8.2	/
SMILES	HKDC1 inh	HSF-1 act	HSP90 inh	Hsp70 act	HSF1 inh	Tb hexokinase
C1CCC(Nc2nnnn2C2CCCCC2)CC1	-2.3	-65.2	-0.1	-0.2	-59.0*	-4.3
Cc1ccc(N=C2SC(C(=O)O)CC(=O)N2C)cc1C (centres undefined)	-10.5	-18.1	2.5	-0.3	-1.8	2.3
COc1cc(/C=N/NC(=O)c2cc(C)oc2C)ccc1O	-6.8	-69.6	0.2	-0.2	-61.5*	-31.2
CCOc1ccc(N(CC(=O)Nc2cc(Cl)ccc2C)S(C)(=O)=O)cc1	-4.5	5.2	0.1	/	-7.5	/
Cn1c(=O)[nH]c(=O)c2c1nc(SCC(O)CCl)n2Cc1ccccc1 (centres undefined)	-1.6	9.1	0.5	/	10.7	/
COc1cccc(-c2nc(CS(=O)(=O)CC(=O)NCCC(C)C)c(C)o2)c1	-2.4	18.4	1.0	-0.3	-3.2	0.1
O=C(O)COc1ccc(/C=N/NC(=O)c2ccccc2Br)cc1	-8.2	-74.0	0.7	0.2	-66.7*	-10.1
CCC(C)Sc1cc(C)c(C#N)c2nc3ccccc3n12 (centres undefined)	4.0	12.6	-3.1	-0.2	-6.1	-2.0
COc1ccc(S(=O)(=O)Nc2ncccn2)cc1	-5.8	16.3	7.0	/	4.1	/
Cc1cc(C(=O)NCc2ccc(Cl)cc2)n(-c2ccccc2)n1	-1.0	-77.3	1.6	/	-68.2*	-10.6
O=C(Cn1ncc(Cl)c(Cl)c1=O)Nc1ccc2c(c1)OCO2	2.8	/	/	/	/	/
CC(=O)Nc1ccc(CCc2nc3ccccc3[nH]2)cc1	1.8	14.4	-1.1	/	3.7	/
Cc1ccc(C)c(CSC2=NCCN2S(=O)(=O)c2ccccc2)c1	3.6	0.2	2.4	/	4.2	/
Cc1ccc(C(=O)N2CCc3ccccc32)cc1	-5.6	66.4*	-0.1	-0.3	23.4	3.3
CCOC(=O)c1c(Nc2ccccc2)sc(/C=C2\C=Nc3ccccc32)c1O	-6.7	1.3	4.4	-0.2	0.9	-13.0
CC(=O)c1c(C)nc2ccccc2c1N	-6.9	-5.2	-1.3	-0.4	-0.2	-3.6
O=C1CCC/C=C/C[C@H](CC(=O)N(CCO)Cc2ccccc2)C(=O)N[C@@H](Cc2ccccc2)CO1	-7.5	/	/	/	/	/
Cc1nc2ccccc2c(N)c1C(=O)/C=C/c1ccccc1	13.6	63.9*	16.0	/	41.6	/
COc1ccc(Cl)cc1NC(=O)CSc1nc2ccsc2c(=O)n1CC1CCC(C(=O)O)CC1 (centres undefined)	-4.0	-69.2	-0.3	/	-59.9*	/
O=C(Nc1nccs1)c1sc2cc(Cl)ccc2c1Cl	6.2	56.1*	-1.0	0.0	25.6	-14.0
O=C(N/N=C/C(Br)=C/c1ccccc1)c1ccccc1F	-0.6	250.5*	-3.1	/	179.0	/
Cc1ccc(C(=O)NNC(=O)c2n[nH]c(=O)c3ccccc23)cc1C	1.8	/	/	/	/	/
Cc1ccc(S(=O)(=O)c2c(N)n(-c3ccccc3)c3nc4ccccc4nc23)cc1	-3.9	66.3*	-4.5	-0.3	19.7	-7.5
O=C(c1cccc([N+](=O)[O-])c1)N1CCc2ccccc21	-0.7	-73.2	-2.6	/	-68.1*	/
S=C(NCCSCc1ccc(Cl)cc1Cl)Nc1ccccc1	1.1	51.8*	0.0	0.1	35.4	16.3
Cc1ccc(/C=C(\CCC(=O)O)c2nc3ccccc3s2)cc1[N+](=O)[O-]	11.4	44.9	-5.4	1.5	12.2	-6.8
